Shown are actives, neighbours in structure and some others; about 1.4% of the full set was active somewhere.
NR2E3 ag-1 = human photoreceptor-specific nuclear receptor agonism | inhibition of corepressor binding, % at 3.98 µM | CHO-S Gal4-NCOR/VP16-NR2E3 two-hybrid, luciferase | 360,000 compounds, 0.35% hits | Q9Y5X4 | AID 602229;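 active = inhibition above the mean of all tested compounds plus 3 SD, cut at about 70% in these data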;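 also: higher means lower luciferase signal from less NR2E3 corepressor binding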
PG9 Ab binder = binds the HIV-1 gp120 antibody PG9; 360,000 compounds, 0.43% hits; TR-FRET gp120-PG9 antibody binding; inhibition, % at 6.7 µM; AID 624416; in the data active = inhibition above about 8.5%
Rev-erbA mod = modulators of human Rev-erb alpha DNA binding; Rev-erbα–FITC-DNA binding, fluorescence polarization, 90 min; P20393; activity, % at 10 µM; 370,000 compounds, 0.79% hits;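 active = activity above about 14%, limit read from the data; passing the limit was not always enough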
NR2E3 ag-2 = agonists of human nuclear receptor NR2E3. Q9Y5X4. GST-NR2E3/biotin-RetCOR TR-FRET, 1536-well. inhibition of corepressor binding, % at 4.78 µM. 320,000 compounds, 0.12% hits;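 active = percent inhibition above the cutoff of mean plus 3 SD of all tested compounds, set per screening campaign, cut at about 20% in these data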
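system = GST-tagged NR2E3 plus biotinylated RetCOR corepressor | input = 1.35 nM GST-NR2E3 | also added = 7 nM biotin-RetCOR | schedule = 5 h incubation at 4 °C | measured by = TR-FRET with europium anti-GST and streptavidin-D2, 340 nm excitation | read-out = percent loss of FRET ratio relative to control wells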
NR2E3 ag confirm = confirmation of human NR2E3 nuclear receptor agonists; shares compounds with NR2E3 ag-2; cell-free NR2E3 corepressor release, TR-FRET, 5 h; activation (reported as inhibition), % at 3.98 µM; 360 compounds, 39% hits; in the data active = activation above about 20%
PPARg-NCOR2 ctr = counter-screen for NR2E3 agonists: human PPARgamma-NCOR2 interaction agonists; shares compounds with NR2E3 ag-2; TR-FRET PPARg-NCOR2 coregulator interaction, biochemical; inhibition, % at 3.98 µM; 360 compounds, 45% hits; AID 504787; in the data active = inhibition above about 20%
Target sequence (P37231 whole entry, looked up): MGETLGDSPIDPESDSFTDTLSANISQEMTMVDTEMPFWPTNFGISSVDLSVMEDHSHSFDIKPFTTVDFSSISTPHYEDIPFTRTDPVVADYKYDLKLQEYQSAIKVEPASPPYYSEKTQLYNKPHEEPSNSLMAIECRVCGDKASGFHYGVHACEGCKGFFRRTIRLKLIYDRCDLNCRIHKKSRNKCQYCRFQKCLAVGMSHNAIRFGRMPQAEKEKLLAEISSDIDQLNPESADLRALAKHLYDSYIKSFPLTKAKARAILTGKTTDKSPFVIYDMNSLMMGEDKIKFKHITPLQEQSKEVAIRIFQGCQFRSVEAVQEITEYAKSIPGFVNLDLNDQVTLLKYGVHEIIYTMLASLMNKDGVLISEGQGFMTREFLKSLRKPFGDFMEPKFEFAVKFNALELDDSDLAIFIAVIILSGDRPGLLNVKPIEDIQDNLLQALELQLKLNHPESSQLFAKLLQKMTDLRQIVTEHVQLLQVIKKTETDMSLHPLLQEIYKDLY
Target sequence (Q9Y618 whole entry, looked up): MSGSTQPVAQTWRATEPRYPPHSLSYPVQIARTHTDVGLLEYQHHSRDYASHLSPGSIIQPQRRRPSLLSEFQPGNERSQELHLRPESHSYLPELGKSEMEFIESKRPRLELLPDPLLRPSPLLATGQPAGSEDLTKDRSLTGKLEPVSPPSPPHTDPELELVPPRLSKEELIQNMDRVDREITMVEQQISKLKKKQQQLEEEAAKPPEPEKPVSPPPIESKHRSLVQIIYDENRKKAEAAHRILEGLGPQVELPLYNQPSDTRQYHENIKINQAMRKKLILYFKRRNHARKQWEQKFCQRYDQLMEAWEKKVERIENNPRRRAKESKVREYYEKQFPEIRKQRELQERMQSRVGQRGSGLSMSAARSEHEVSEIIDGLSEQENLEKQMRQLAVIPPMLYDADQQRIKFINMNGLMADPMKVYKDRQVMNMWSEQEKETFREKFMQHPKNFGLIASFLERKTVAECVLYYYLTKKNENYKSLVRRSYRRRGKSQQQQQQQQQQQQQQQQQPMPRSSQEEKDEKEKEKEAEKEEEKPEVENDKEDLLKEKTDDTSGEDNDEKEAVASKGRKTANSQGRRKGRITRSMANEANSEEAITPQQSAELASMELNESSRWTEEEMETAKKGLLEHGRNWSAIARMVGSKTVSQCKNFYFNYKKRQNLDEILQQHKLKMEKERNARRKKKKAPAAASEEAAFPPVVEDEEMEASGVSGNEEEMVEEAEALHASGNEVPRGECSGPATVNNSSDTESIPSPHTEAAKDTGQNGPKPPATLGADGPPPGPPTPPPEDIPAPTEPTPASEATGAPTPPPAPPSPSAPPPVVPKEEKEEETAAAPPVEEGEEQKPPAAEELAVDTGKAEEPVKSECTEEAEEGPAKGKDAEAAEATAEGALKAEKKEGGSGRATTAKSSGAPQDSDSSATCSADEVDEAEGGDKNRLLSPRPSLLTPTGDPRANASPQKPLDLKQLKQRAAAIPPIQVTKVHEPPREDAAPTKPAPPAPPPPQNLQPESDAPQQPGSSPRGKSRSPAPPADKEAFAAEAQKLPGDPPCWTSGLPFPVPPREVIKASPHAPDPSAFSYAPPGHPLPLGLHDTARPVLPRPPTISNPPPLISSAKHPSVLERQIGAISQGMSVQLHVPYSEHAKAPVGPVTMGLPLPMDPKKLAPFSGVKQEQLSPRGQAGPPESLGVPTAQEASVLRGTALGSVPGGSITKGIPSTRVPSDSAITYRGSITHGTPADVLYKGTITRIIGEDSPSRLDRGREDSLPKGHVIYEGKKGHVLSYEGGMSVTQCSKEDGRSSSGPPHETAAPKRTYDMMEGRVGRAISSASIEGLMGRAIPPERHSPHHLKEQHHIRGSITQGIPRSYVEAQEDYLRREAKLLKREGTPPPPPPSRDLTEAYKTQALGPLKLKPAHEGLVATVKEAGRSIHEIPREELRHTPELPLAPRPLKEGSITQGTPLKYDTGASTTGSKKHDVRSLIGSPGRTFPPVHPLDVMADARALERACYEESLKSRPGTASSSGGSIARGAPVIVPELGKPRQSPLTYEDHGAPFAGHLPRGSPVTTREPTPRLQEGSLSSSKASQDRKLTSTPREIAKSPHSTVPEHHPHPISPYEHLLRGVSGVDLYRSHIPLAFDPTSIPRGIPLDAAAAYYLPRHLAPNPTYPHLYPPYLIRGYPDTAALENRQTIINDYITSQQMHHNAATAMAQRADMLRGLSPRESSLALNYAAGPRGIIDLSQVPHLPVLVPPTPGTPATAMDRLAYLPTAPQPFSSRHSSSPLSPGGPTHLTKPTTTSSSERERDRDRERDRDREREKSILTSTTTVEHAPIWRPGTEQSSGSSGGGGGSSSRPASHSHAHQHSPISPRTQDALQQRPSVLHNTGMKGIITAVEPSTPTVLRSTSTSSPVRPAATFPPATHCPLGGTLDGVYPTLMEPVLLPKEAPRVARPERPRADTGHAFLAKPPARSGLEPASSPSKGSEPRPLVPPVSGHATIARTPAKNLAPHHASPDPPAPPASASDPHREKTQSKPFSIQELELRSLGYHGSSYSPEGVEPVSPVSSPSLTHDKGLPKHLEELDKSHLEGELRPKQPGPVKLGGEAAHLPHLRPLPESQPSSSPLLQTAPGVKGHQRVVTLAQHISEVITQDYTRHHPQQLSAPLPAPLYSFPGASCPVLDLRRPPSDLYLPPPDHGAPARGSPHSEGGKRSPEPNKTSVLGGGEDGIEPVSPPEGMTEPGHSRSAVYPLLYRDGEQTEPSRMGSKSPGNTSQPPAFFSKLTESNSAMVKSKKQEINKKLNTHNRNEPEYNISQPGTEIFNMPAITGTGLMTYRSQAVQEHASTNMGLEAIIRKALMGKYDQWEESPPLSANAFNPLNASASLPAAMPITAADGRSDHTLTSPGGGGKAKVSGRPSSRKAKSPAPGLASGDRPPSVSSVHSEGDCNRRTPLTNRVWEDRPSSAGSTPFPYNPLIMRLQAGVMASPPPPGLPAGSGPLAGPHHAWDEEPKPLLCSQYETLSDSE
Numbers stand for hits; n = inactive; x = not tested or not shown.

SMILES | NR2E3 ag-1 | PG9 Ab binder | Rev-erbA mod | NR2E3 ag-2 | NR2E3 ag confirm | PPARg-NCOR2 ctr
CCCCCCSc1cccc(-c2nc3ccc(C)cn3c2NC2CCCCC2)c1 | n | n | n | n | x | x
CC1NC(=O)NC1CCCCCC(=O)NCCc1ccccc1 (stereo not drawn) | n | n | n | 69 | 75 | 70
CC1CN(C(=O)COC(=O)/C=C/c2ccccc2)CC(C)O1 (stereo not drawn) | n | n | n | x | x | x
N=c1ccn2c(n1)O[C@@H]1[C@@H](O)[C@H](CO)O[C@@H]12 | x | x | n | x | x | x
O=C(NC1CCN(Cc2ccccc2)CC1)c1cc(-c2ccccn2)nc2ccccc12 | n | n | n | n | x | x
Cc1ccc(C)c(N2CCN(S(=O)(=O)c3ccc4c(c3)CC(C)N4C(=O)C3CC3)CC2)c1 (stereo not drawn) | n | n | n | n | x | x
CCCC1=NN2C(=N)/C(=C\c3ccc(SCc4ccco4)o3)C(=O)N=C2S1 | n | x | x | 20 | n | 61
Cc1ccc(NC(=S)NCCSc2ccc(Cl)cc2)cc1 | n | n | n | n | x | x
COc1ccc(S(=O)(=O)N(C)[C@H]2C[C@H]3c4cc(N5CCN(C)CC5)ccc4CCN3C(=O)[C@H]2[C@H](C)O)cc1 | n | n | n | x | x | x
COC(=O)[C@@]12CCCCC3=C1N(CCC3)C(=O)[C@H]2CC(=O)N1CCC(c2ccccc2)CC1 | x | x | n | x | x | x
O=c1cc(-c2ccccc2Cl)oc2ccc([N+](=O)[O-])c(O)c12 | n | n | n | n | x | x
COc1cccc(C(=O)Nc2ccc3ccccc3c2)c1 | n | n | n | 30 | n | n
COc1ccccc1C(=O)NCC(=O)N(C)Cc1nc2ccccc2c(=O)[nH]1 | n | n | n | x | x | x
COc1ccc(C(=O)n2cnc(N)n2)cc1 | n | n | n | n | x | x
CCOc1ccc(NC(=S)Nc2ccc3nsnc3c2)cc1 | n | n | n | 31 | n | n
CS(=O)(=O)N1CCN(c2ccc(Cl)cc2[N+](=O)[O-])CC1 | n | n | n | 42 | n | n
COCC(=O)N(Cc1ccccc1)c1ccccc1C(=O)Nc1cc(OC)ccc1OC | x | x | n | x | x | x
O=C(O)c1cccc(N2C(=O)c3cccc4c(Cl)ccc(c34)C2=O)c1 | n | n | n | n | x | x
Cn1cccc1C=NNC(=O)c1cc(-c2ccc(Cl)cc2)n[nH]1 | x | x | n | x | x | x
NCCC(O)(P(=O)(O)O)P(=O)(O)O | x | x | n | x | x | x
O=c1[nH]c(=S)[nH]cc1Oc1ccccc1 | n | n | n | x | x | x
CCNC(=S)Nc1nc2c(cc1C(=O)OCC)CCCC2 | n | n | n | 21 | 27 | 20
CC(C)(C)C(=O)CSc1nc2c(c(-c3cccs3)c1C#N)CCC2 | n | n | n | 21 | n | n
O=c1[nH]c(CN2CCN(c3ncccn3)CC2)nc2c(Br)cc(Br)cc12 | n | n | n | 27 | n | 25
CC(C)N(C(=O)Nc1ccc2nsnc2c1)C(C)C | x | n | n | 38 | n | n
SMILES | NR2E3 ag-1 | PG9 Ab binder | Rev-erbA mod | NR2E3 ag-2 | NR2E3 ag confirm | PPARg-NCOR2 ctr
COC(=O)c1c(NC(=S)Nc2cc(OC)c(Cl)cc2OC)sc2c1CCCCC2 | n | n | n | 20 | n | n
O=C(NCc1nnnn1-c1ccc(F)cc1)C(=O)c1c[nH]c2ccccc12 | n | n | n | x | x | x
O=C(O)c1ccccc1C(=O)Nc1ccccc1NC(=O)c1ccccc1C(=O)O | n | n | n | n | x | x
CCCCCn1c(NC(=O)c2ccco2)c(S(=O)(=O)c2ccc(C)cc2)c2nc3ccccc3nc21 | n | n | n | 20 | n | 42
O=C(O)CCCCC1SCC2NC(=O)NC21 (stereo not drawn) | n | n | n | 38 | n | 25
CC(C)N(C(N)=NC(=O)OCc1ccccc1)C(C)C | x | x | n | x | x | x
CC1Cc2nc(SCC(=O)Nc3nccs3)n(C)c(=O)c2S1 (stereo not drawn) | n | n | n | 21 | n | n
C=CCn1c(NC(=O)c2ccccc2Cl)c(C#N)c2nc3ccccc3nc21 | n | n | n | 38 | n | 42
O=C(C1=C(O)C(=O)N(CCCn2ccnc2)C1c1ccc(F)cc1)c1ccco1 (stereo not drawn) | n | n | n | 36 | n | n
NS(=O)(=O)c1cc(C(=O)NC2CCSc3ccccc32)ccc1Cl (stereo not drawn) | n | n | n | 20 | n | n
CCOc1cccc(C2C(C(=O)c3ccc(C)o3)=C(O)C(=O)N2Cc2ccncc2)c1 (stereo not drawn) | n | n | n | 26 | n | n
CCOC(=O)c1c(C)n(-c2ccc(C)cc2)c2c(C(C(C)=O)C(=O)O)c(Br)c(O)c(O)c12 (stereo not drawn) | n | n | n | n | x | x
O=C1[C@H](CCC(O)c2ccc(F)cc2)[C@@H](c2ccc(O)cc2)N1c1ccc(F)cc1 (stereo partly drawn) | x | x | n | x | x | x
O=C(Cn1c2ccccc2c2nc3n(c(=O)c21)CCS3)Nc1ccccc1 | n | n | n | n | x | x
COc1ccc(-c2nnc(-c3ccc(N(C)C)cc3)o2)cc1 | n | n | n | n | x | x
CN(C(=O)c1ccc(NC(=O)Cc2ccc(NC(=O)C3CCN(C(=O)C4CCCCC4)CC3)cc2)cc1)C1CC1 | n | n | n | 20 | n | n
CC(=O)OCC(=O)[C@@]1(O)CCC2C3CCC4=CC(=O)CC[C@]4(C)[C@@]3(F)[C@@H](O)C[C@@]21C (stereo partly drawn) | x | x | n | x | x | x
N#Cc1c(-c2ccco2)c2c([nH]c1=S)CCCC2 | n | n | n | 39 | n | 23
C=CCN(CC=C)Cc1c(O)ccc2c1oc(=O)c1ccccc12 | n | n | n | 34 | n | n
COc1cccc2cc(C(=O)C3=C(O)C(=O)N(CCN4CCOCC4)C3c3cccs3)oc12 (stereo not drawn) | n | n | n | 24 | 21 | n
Cc1ccc(Cl)cc1NS(=O)(=O)c1ccc(-n2cccn2)cc1 | n | n | n | n | x | x
O=S(=O)(c1ccccc1)c1nc(-c2ccc(F)cc2)oc1NCC1CCCO1 (stereo not drawn) | n | n | n | n | x | x
O=c1oc2c(O)c(O)cc3c(=O)oc4c(O)c(O)cc1c4c23 | n | x | n | 38 | 34 | x
COCCCN1C(=O)C(O)=C(C(=O)c2ccco2)C1c1ccccc1 (stereo not drawn) | n | n | n | 22 | n | n

High-throughput results: PubChem, several laboratories
